From ChEMBL document CHEMBL1155506 (J Med Chem, 2010)

Legend:
[1] = target: 5-hydroxytryptamine receptor 2A (Homo sapiens, UniProt P28223); experiment: Displacement of [125I]DOI from human recombinant 5HT2A receptor expressed in HEK293 cells by scintillation counting; type: cell-based
In short: (§1)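 Crude plasma membranes from HEK293 cells stably expressing the human receptor (5–25 μg protein), in 20 mM HEPES pH 7.4 with 10 mM MgCl2. Incubated with 0.5 nM [125I]DOI and test compound (1 pM–10 μM) for 1 h at room temperature; nonspecific binding defined with 10 μM cold DOI. Filtered, washed with ice-cold Tris buffer and scintillation counted in triplicate.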

[2] = target: T1, 5-hydroxytryptamine receptor 2C (Homo sapiens, UniProt P28335); experiment: Displacement of [125I]DOI from human recombinant 5HT2C receptor expressed in HEK293 cells by scintillation counting; type: cell-based; in short: as §1
T1 sequence (P28335 whole entry): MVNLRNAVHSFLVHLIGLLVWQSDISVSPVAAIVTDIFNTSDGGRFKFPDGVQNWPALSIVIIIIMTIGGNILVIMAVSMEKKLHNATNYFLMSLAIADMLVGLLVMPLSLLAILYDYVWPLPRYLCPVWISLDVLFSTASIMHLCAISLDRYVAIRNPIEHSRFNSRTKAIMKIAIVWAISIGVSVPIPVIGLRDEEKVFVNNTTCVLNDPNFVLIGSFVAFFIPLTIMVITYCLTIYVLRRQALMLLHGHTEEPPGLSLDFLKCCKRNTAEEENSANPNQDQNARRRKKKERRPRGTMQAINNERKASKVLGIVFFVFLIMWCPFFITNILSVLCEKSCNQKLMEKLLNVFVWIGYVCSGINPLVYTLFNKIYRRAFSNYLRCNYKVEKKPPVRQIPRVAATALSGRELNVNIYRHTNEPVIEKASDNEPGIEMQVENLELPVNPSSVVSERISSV

hERG (KCNH2) [3] = target: T2, hERG (KCNH2) (Homo sapiens, UniProt Q12809); experiment: Inhibition of human ERG at 3 uM by patch clamp assay
T2 sequence (Q12809 whole entry): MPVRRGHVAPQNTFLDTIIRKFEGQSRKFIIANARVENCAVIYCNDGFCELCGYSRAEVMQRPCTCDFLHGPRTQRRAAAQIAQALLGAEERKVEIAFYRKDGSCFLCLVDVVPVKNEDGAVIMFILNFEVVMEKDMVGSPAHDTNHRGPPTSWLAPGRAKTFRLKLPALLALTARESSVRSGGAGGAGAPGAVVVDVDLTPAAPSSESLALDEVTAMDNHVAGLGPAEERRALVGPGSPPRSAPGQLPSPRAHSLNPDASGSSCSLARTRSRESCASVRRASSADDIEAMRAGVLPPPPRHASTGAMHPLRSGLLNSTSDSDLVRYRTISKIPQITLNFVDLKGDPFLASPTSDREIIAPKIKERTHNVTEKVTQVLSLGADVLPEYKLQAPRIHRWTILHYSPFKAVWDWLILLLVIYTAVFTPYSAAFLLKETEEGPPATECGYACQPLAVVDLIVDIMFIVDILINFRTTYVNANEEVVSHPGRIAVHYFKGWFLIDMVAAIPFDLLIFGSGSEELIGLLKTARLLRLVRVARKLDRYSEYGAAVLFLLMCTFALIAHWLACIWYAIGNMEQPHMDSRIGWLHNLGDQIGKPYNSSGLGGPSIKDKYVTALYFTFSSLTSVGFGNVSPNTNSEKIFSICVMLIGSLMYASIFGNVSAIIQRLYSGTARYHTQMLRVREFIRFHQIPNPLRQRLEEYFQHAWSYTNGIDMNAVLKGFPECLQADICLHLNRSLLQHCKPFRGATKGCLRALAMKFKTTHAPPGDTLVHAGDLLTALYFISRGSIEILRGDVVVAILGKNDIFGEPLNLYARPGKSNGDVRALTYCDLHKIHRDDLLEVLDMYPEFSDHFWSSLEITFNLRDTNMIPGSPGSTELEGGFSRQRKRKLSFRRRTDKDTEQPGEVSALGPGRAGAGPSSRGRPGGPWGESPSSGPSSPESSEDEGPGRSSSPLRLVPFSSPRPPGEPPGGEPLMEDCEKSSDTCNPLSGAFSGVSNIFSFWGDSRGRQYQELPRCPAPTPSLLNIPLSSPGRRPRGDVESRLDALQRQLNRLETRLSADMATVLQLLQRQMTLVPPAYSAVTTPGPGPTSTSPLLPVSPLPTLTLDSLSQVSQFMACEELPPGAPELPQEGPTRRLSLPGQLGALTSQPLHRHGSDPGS

[4] = Antiplatelet activity in human platelet rich plasma assessed as inhibition of ADP-induced aggregation preincubated for 1 min before 5-HT and ADP challenge measured after 3 mins by turbidimetry
hERG (KCNH2) [5] = target: T2, hERG (KCNH2); experiment: Inhibition of human ERG at 1 uM by patch clamp assay
[6] = Half life in Sprague-Dawley rat at 10 mg/kg, po by HPLC/MS/MS analysis; type: ADME, organism-based; parameters: dose 10 mg/kg, route oral; details: in vivo
In short: (§2)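 Male rats fasted overnight before oral dosing; 10 mg/kg po and 2 mg/kg iv in 80% PEG400/20% phosphate buffered saline. Jugular vein blood was sampled at 0.25–21 h over 24 h, and heparin plasma was assayed by HPLC/MS/MS (MRM, positive electrospray, internal standard; LLOQ 1 ng/mL, ULOQ 2000 ng/mL). %F is taken relative to the 2 mg/kg iv dose. Mean of n = 3 animals.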

[7] = AUC (0 to last) in Sprague-Dawley rat at 10 mg/kg, po after 24 hrs by HPLC/MS/MS analysis; type: ADME, organism-based; parameters: time 0 - last, dose 10 mg/kg, route oral; details: plasma; in short: as §2
[8] = Total clearance in Sprague-Dawley rat at 2 mg/kg, iv after 24 hrs by HPLC/MS/MS analysis; type: ADME, organism-based; parameters: dose 2 mg/kg, route intravenous; details: in vivo; in short: as §2
[9] = Bioavailability in Sprague-Dawley rat at 2 mg/kg, iv after 24 hrs by HPLC/MS/MS analysis; type: ADME, organism-based; details: in vivo; in short: as §2
[10] = Volume of distribution at steady state in Sprague-Dawley rat at 2 mg/kg, iv after 24 hrs by HPLC/MS/MS analysis; type: ADME, organism-based; parameters: dose 2 mg/kg, route intravenous; details: in vivo, read-out: Vdss; in short: as §2
[11] = Cmax in Sprague-Dawley rat at 10 mg/kg, po after 24 hrs by HPLC/MS/MS assay; type: ADME, organism-based; parameters: dose 10 mg/kg, route oral; details: in vivo; in short: as §2
[12] = target: Voltage-gated inwardly rectifying potassium channel KCNH2 (Homo sapiens, UniProt Q12809); experiment: Inhibition of human ERG by patch clamp assay
Chain of Voltage-gated inwardly rectifying potassium channel KCNH2 (Q12809 whole entry): as above

Chain of 5-hydroxytryptamine receptor 2A (P28223 whole entry): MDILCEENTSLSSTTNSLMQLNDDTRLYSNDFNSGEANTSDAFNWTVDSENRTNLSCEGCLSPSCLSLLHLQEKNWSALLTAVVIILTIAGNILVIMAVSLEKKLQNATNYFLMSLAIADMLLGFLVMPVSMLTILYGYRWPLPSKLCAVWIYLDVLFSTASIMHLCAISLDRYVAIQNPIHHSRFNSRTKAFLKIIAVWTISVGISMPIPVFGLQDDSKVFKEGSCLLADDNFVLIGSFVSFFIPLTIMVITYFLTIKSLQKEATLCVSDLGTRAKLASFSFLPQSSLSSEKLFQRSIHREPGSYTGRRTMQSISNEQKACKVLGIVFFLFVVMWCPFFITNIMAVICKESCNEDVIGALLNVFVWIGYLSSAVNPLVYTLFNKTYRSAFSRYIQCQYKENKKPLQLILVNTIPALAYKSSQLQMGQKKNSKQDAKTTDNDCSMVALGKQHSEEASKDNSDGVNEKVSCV

Row | SMILES | Ki [1] | Ki [2] | inhibition at 3 µM (hERG (KCNH2) [3]) | IC50 [4] | inhibition at 1 µM (hERG (KCNH2) [5]) | half-life [6] | AUC(0-t) at 24 h [7] | clearance [8] | bioavailability [9] | Vd [10] | Cmax [11] | IC50 [12]
1 | Cn1nccc1-c1cc(NC(=O)c2cccc(F)c2)ccc1OCCN1CCOCC1 | 5.1 nM | > 10000 nM | 43% | 86 nM | – | – | – | – | – | – | – | –
2 | Cn1nccc1-c1cc(NC(=O)c2ccc(F)c(F)c2)ccc1OCCN1CCOCC1 | 4.1 nM | > 10000 nM | 56% | 29 nM | – | – | – | – | – | – | – | –
3 | CC(=O)N1CCN(CCOc2ccc(NC(=O)c3cccc(C(F)(F)F)c3)cc2-c2ccnn2C)CC1 | 4.3 nM | 5610 nM | 75% | 145 nM | – | – | – | – | – | – | – | –
4 | COc1cccc(C(=O)Nc2ccc(OCCN)c(-c3ccnn3C)c2)c1 | 2.2 nM | 2350 nM | 22% | 6.9 nM | – | – | – | – | – | – | – | –
5 | Cn1nccc1-c1cc(NC(=O)c2ccc(C(F)(F)F)cc2)ccc1OCCN1CCOCC1 | 2.4 nM | 5900 nM | – | 61 nM | 33% | – | – | – | – | – | – | –
6 | Cn1nccc1-c1cc(NC(=O)c2ccc(F)cc2F)ccc1OCCN1CCOCC1 | 8.6 nM | > 10000 nM | – | 27 nM | 16% | 1.5 h | 171 ng·h/mL | 233 mL/min/kg | 22% | 11.7 L/kg | 56 ng/mL | 4100 nM
7 | Cn1ncc(Cl)c1-c1cc(NC(=O)c2cccc(C(F)(F)F)c2)ccc1OCCN1CCNC(=O)C1 | 5.3 nM | > 10000 nM | 53% | 127 nM | – | – | – | – | – | – | – | –
8 | COc1cccc(C(=O)Nc2ccc(OCCN3CCN(C(C)=O)CC3)c(-c3ccnn3C)c2)c1 | 4.5 nM | > 10000 nM | 24% | 77 nM | – | – | – | – | – | – | – | –
9 | COc1cccc(C(=O)Nc2ccc(OCCN3CCN(S(C)(=O)=O)CC3)c(-c3ccnn3C)c2)c1 | 28 nM | > 10000 nM | 23% | – | – | – | – | – | – | – | – | –
10 | Cn1nccc1-c1cc(NC(=O)c2cccc(C(F)(F)F)c2)ccc1OCCN1CCNC(=O)C1 | 287 nM | > 10000 nM | – | – | – | – | – | – | – | – | – | –
